Assay results reported in article PMC8688301 (Environment international, 2021).
Read-outs that look alike come from different tables or passages of the source.

Legend:
[1] = human; for share of the total TTBP-TAZ metabolite concentrations: 2 h
[2] = Relative body, liver and thyroid weights of exposed rats; assay type: in vivo, Sprague-Dawley rat; details: 250 mg/kg bw/day by gavage, 7 days, vs control (Table S2)
TSH = test: Hepatic mRNA expression; assay type: in vivo, Sprague-Dawley rat; details: rat liver; 250 mg/kg bw/day by gavage, 7 days; vs control
In short: (§1)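 Male Sprague-Dawley rats (4 weeks old, 7-day quarantine) were randomised to a corn-oil control or test compound at 250 mg/kg bw/day in corn oil by oral gavage for 7 days, n = 5 per group. Liver was taken at sacrifice. mRNA was measured by quantitative real-time PCR, normalised to β2 microglobulin (B2m), with relative expression by 2−ΔΔCt. Mean ± SE reported; significance at p 0.05.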

THRβ = test: Hepatic mRNA expression; assay type: in vivo, Sprague-Dawley rat; details: rat liver; 250 mg/kg bw/day by gavage, 7 days; vs control
In short: as §1

RXRα = test: Hepatic mRNA expression; assay type: in vivo, Sprague-Dawley rat; details: rat liver; 250 mg/kg bw/day by gavage, 7 days; vs control
In short: as §1

RXRβ = test: Hepatic mRNA expression; assay type: in vivo, Sprague-Dawley rat; details: rat liver; 250 mg/kg bw/day by gavage, 7 days; vs control
In short: as §1

RXRγ = test: Hepatic mRNA expression; assay type: in vivo, Sprague-Dawley rat; details: rat liver; 250 mg/kg bw/day by gavage, 7 days; vs control
In short: as §1

PPARδ = test: Hepatic mRNA expression; assay type: in vivo, Sprague-Dawley rat; details: rat liver; 250 mg/kg bw/day by gavage, 7 days; vs control
In short: as §1

PPARγ = test: Hepatic mRNA expression; assay type: in vivo, Sprague-Dawley rat; details: rat liver; 250 mg/kg bw/day by gavage, 7 days; vs control
In short: as §1

LXR = test: Hepatic mRNA expression; assay type: in vivo, Sprague-Dawley rat; details: rat liver; 250 mg/kg bw/day by gavage, 7 days; vs control
In short: as §1

PXR = test: Hepatic mRNA expression; assay type: in vivo, Sprague-Dawley rat
HOMX1 = test: Hepatic mRNA expression; assay type: in vivo, Sprague-Dawley rat; details: rat liver; 250 mg/kg bw/day by gavage, 7 days; vs control
In short: as §1

SOD1 = test: Hepatic mRNA expression; assay type: in vivo, Sprague-Dawley rat; details: rat liver; 250 mg/kg bw/day by gavage, 7 days; vs control
In short: as §1

CAT = test: Hepatic mRNA expression; assay type: in vivo, Sprague-Dawley rat; details: rat liver; 250 mg/kg bw/day by gavage, 7 days; vs control
In short: as §1

VEGF = test: Hepatic mRNA expression; assay type: in vivo, Sprague-Dawley rat; details: rat liver; 250 mg/kg bw/day by gavage, 7 days; vs control
In short: as §1

HIF1α = test: Hepatic mRNA expression; assay type: in vivo, Sprague-Dawley rat; details: rat liver; 250 mg/kg bw/day by gavage, 7 days; vs control
In short: as §1

INFγ = test: Hepatic mRNA expression; assay type: in vivo, Sprague-Dawley rat; details: rat liver; 250 mg/kg bw/day by gavage, 7 days; vs control
In short: as §1

TNFα = test: Hepatic mRNA expression; assay type: in vivo, Sprague-Dawley rat; details: rat liver; 250 mg/kg bw/day by gavage, 7 days; vs control
In short: as §1

IL-6 = test: Hepatic mRNA expression; assay type: in vivo, Sprague-Dawley rat; details: rat liver; 250 mg/kg bw/day by gavage, 7 days; vs control
In short: as §1

PLIN = test: Hepatic mRNA expression; assay type: in vivo, Sprague-Dawley rat; details: rat liver; 250 mg/kg bw/day by gavage, 7 days; vs control
ANGPTL4 = test: Hepatic mRNA expression; assay type: in vivo, Sprague-Dawley rat; details: rat liver; 250 mg/kg bw/day by gavage, 7 days; vs control
In short: as §1

LPL = test: Hepatic mRNA expression; assay type: in vivo, Sprague-Dawley rat; details: rat liver; 250 mg/kg bw/day by gavage, 7 days; vs control
In short: as §1

[3] = In vitro microsomal incubation, human liver microsomes; details: for share of the total TTBP-TAZ metabolite concentrations: metabolite formed from TTBP-TAZ in liver microsome incubations, target screening; for formation of 2,4,6-TBP as a result of biotransformation: human liver microsomes
[4] = animal studies; ref Mörck et al., 2003; cited from earlier work
[5] = In vitro microsomal incubation, rat liver microsomes; details: for formation of 2,4,6-TBP as a result of biotransformation: rat liver microsomes
[6] = Occurrence of TTBP-TAZ and 2,4,6-TBP in blood and liver of orally exposed rats; design: species or system Sprague-Dawley rat; details: in vivo, 250 mg/kg/day
TG = test: Hepatic mRNA expression; assay type: in vivo, Sprague-Dawley rat; details: rat liver; 250 mg/kg bw/day by gavage, 7 days; vs control
In short: as §1

AhR = test: Hepatic mRNA expression; assay type: in vivo, Sprague-Dawley rat; details: rat liver; 250 mg/kg bw/day by gavage, 7 days; vs control
In short: as §1

AOX1 = test: Hepatic mRNA expression; assay type: in vivo, Sprague-Dawley rat; details: rat liver; 250 mg/kg bw/day by gavage, 7 days; vs control
In short: as §1

MYC = test: Hepatic mRNA expression; assay type: in vivo, Sprague-Dawley rat; details: rat liver; 250 mg/kg bw/day by gavage, 7 days; compared to the 2,4,6 TBP exposure group
[7] = rat

SMILES: Oc1cc(Br)c(Br)cc1Br [2,4,5-TBP, 2,4,5-Tribromophenol]
- share of the total TTBP-TAZ metabolite concentrations ([1]; pH 7.4): 12.6%

SMILES: COc1c(Br)cc(Br)cc1Br [2,4,6-TBA, 2,4,6-tribromoanisole]
- share of the total TTBP-TAZ metabolite concentrations ([1]; pH 7.4): 0.02%

SMILES: Oc1c(Br)cc(Br)cc1Br [2,4,6-TBP, 2,4,6-Tribromophenol]
- relative body, liver, and thyroid weights [2]: No significant difference
- TSH mRNA expression (TSH): significantly induced
- THRβ mRNA expression (THRβ): significantly inhibited
- RXRα mRNA expression (RXRα): significantly downregulated
- RXRβ mRNA expression (RXRβ): significantly downregulated
- RXRγ mRNA expression (RXRγ): significantly downregulated
- PPARδ mRNA expression (PPARδ): significantly downregulated
- PPARγ mRNA expression (PPARγ): significantly downregulated
- LXR mRNA expression (LXR): significantly downregulated
- PXR mRNA expression (PXR; rat liver, 250 mg/kg bw/day by gavage, 7 days, vs control): significantly downregulated
- HOMX1 mRNA expression (HOMX1): significantly inhibited
- SOD1 mRNA expression (SOD1): significantly inhibited
- CAT mRNA expression (CAT): significantly inhibited
- VEGF mRNA expression (VEGF): significantly inhibited
- HIF1α mRNA expression (HIF1α): significantly inhibited
- INFγ mRNA expression (INFγ): significantly decreased
- TNFα mRNA expression (TNFα): significantly decreased
- IL-6 mRNA expression (IL-6): significantly decreased
- PLIN mRNA expression, fold change (PLIN): 2.4 fold
- ANGPTL4 mRNA expression (ANGPTL4): significantly inhibited
- LPL mRNA expression (LPL): significantly inhibited
- share of the total TTBP-TAZ metabolite concentrations [3]: 87%
- concentration ratio of 2,4,6-TBP to 2,4,5-TBP ([3]; metabolites of TTBP-TAZ incubation): 6.9

SMILES: Oc1ccc(Br)cc1Br [2,4-DBP, 2,4-dibromophenol]
- share of the total TTBP-TAZ metabolite concentrations [3]: 0.19%

SMILES: Brc1c(Br)c(Br)c(CCc2c(Br)c(Br)c(Br)c(Br)c2Br)c(Br)c1Br [DBDPE, decabromodiphenyl ethane]
- excreted in feces [4]: 90%
- formation of 2,4,6-TBP as a result of biotransformation [5]: not formed
- formation of 2,4,6-TBP as a result of biotransformation [3]: not formed

SMILES: CC(C)(c1cc(Br)c(O)c(Br)c1)c1cc(Br)c(O)c(Br)c1 [TBBPA, tetrabromobisphenol A]
- formation of 2,4,6-TBP as a result of biotransformation [5]: not formed
- formation of 2,4,6-TBP as a result of biotransformation [3]: not formed

SMILES: Brc1cc(Br)c(Oc2nc(Oc3c(Br)cc(Br)cc3Br)nc(Oc3c(Br)cc(Br)cc3Br)n2)c(Br)c1 [TTBP-TAZ, 2,4,6-tris-(2,4,6-tribromophenoxy)-1,3,5-triazine]
- concentration of 2,4,6-TBP in rat blood ([6]; male, Sprague-Dawley, 7 days): 50 ± 14 μg/g lipid weight (lw)
- concentration of 2,4,6-TBP in rat liver ([6]; male, Sprague-Dawley, 7 days): 270 ± 110 μg/g lipid weight (lw)
- TTBP-TAZ detected in blood samples ([6]; rat): no TTBP-TAZ was detected
- TTBP-TAZ detected in liver samples ([6]; rat): no TTBP-TAZ was detected
- TSH mRNA expression (TSH): significantly induced
- TG mRNA expression (TG): inhibition
- RXRα mRNA expression (RXRα): downregulated significantly
- RXRβ mRNA expression (RXRβ): downregulated significantly
- RXRγ mRNA expression (RXRγ): downregulated significantly
- PXR mRNA expression (PXR; rat, in vivo, 250 mg/kg/day): downregulated significantly
- AhR mRNA expression, fold change compared to control (AhR): 18 fold
- HOMX1 mRNA expression (HOMX1): significantly inhibited
- AOX1 mRNA expression (AOX1): significantly inhibited
- SOD1 mRNA expression (SOD1): significantly inhibited
- CAT mRNA expression (CAT): significantly inhibited
- VEGF mRNA expression (VEGF): significantly inhibited
- HIF1α mRNA expression (HIF1α): significantly inhibited
- MYC mRNA expression (MYC): significantly induced
- INFγ mRNA expression (INFγ): significantly reduced
- TNFα mRNA expression (TNFα): significantly reduced
- PLIN mRNA expression, fold change (PLIN): 28 fold
- ANGPTL4 mRNA expression (ANGPTL4): significantly inhibited
- LPL mRNA expression (LPL): significantly inhibited
- In vitro intrinsic clearance rate (CLint), depletion ([1]; microsomes): 10.3 µL/min/mg
- 2,4,6-TBP formation rate ([1]; pH 7.4): 22.3 µL/min/mg
- 2,4,6-TBP formation rate ([7]; Sprague-Dawley, pH 7.4): 12.8 µL/min/mg
- In vitro intrinsic clearance rate (CLint), depletion ([7]; microsomes): 5.33 µL/min/mg
- half-life ([5]; Sprague-Dawley, rat, liver microsomes, pH 7.4): 2.2 h
- half-life ([3]; human, liver microsomes, pH 7.4): 1.1 h
